# pIC50, pKd: −log10 of the molar value.
# What was measured:
# [1] = target: T1, Gonadotropin-releasing hormone receptor (Homo sapiens, UniProt P30968); test: Antagonist activity at human GnRH receptor expressed in CHO-K1 cells assessed as inhibition of LHRH-induced response preincubated for 20 mins followed by LHRH addition and measured after 60 mins by TR-FRET assay; format: cell-based
# T1 sequence (P30968 whole entry): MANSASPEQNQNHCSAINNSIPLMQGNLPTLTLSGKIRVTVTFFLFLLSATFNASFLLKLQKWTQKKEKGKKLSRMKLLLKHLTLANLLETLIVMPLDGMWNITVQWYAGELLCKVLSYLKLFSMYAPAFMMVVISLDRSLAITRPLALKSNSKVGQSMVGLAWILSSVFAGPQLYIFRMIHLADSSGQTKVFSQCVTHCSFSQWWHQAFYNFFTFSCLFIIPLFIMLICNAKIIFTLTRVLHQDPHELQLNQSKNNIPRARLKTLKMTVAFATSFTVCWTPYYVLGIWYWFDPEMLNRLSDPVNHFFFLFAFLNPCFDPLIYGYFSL
# [2] = target: T2, Gonadotropin-releasing hormone receptor (Rattus norvegicus, UniProt P30969); test: Antagonist activity at rat GnRH receptor expressed in CHO-K1 cells assessed as inhibition of buserelin-induced response preincubated for 20 mins followed by buserelin addition and measured after 60 mins by TR-FRET assay; format: cell-based
# T2 sequence (P30969 whole entry): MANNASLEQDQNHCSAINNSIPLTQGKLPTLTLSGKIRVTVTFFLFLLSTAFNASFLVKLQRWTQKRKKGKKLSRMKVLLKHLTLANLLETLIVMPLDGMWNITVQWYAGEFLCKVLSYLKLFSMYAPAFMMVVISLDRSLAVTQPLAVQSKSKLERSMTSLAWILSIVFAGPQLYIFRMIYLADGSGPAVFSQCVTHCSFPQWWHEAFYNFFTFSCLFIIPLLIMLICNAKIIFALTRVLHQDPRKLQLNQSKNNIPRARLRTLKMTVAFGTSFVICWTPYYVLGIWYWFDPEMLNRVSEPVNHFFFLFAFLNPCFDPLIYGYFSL
# In short: (§1)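 Frozen rat-receptor cells: thawed, seeded overnight in serum-containing Ham's F12, Accutase-harvested, resuspended in serum-free medium with IP1-d2, 1 h at 37 °C. 1.0 × 10^4 cells/well, 20 min compound preincubation at rt, then 1× EC80 LHRH or buserelin in HEPES stimulation buffer pH 7.4 for 60 min at 37 °C. Tb-anti-IP1 lysis (1:38), HTRF read 60 min later.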
# [3] = target: T2, Gonadotropin-releasing hormone receptor; test: Antagonist activity at rat GnRH receptor expressed in CHO-K1 cells assessed as inhibition of LHRH-induced response preincubated for 20 mins followed by LHRH addition and measured after 60 mins by TR-FRET assay; format: cell-based; in short: as §1
# [4] = target: T1, Gonadotropin-releasing hormone receptor; test: Antagonist activity at human GnRH receptor expressed in CHO-K1 cells assessed as inhibition of buserelin-induced response preincubated for 20 mins followed by buserelin addition and measured after 60 mins by TR-FRET assay; format: cell-based
# [5] = Intrinsic clearance in Han Wistar rat hepatocytes at 1 uM measured up to 90 mins by LC/MS/MS analysis; format: ADME, cell-based, Hepatocyte; conditions: for CLH: 1.5 h, 1 µM; for CLint scaled at 1 µM: Han Wistar, read-out: CLH (converted)
# [6] = Clearance in Wistar rat at 0.5 mg/kg, iv by LC-MS/MS analysis; format: ADME, organism-based; conditions: in vivo; for CL: 0.5 mg/kg; for clearance: Wistar
# [7] = Oral bioavailability in Wistar rat at 2 mg/kg by LC-MS/MS analysis; format: ADME, organism-based; conditions: in vivo
# [8] = test system: Rattus norvegicus; test: Suppression of ovariectomized-induced increase in plasma luteinizing hormone level in po dosed Wistar Han rat measured up to 24 hrs; format: functional; conditions: time hrs <=24
# In short: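 Ovariectomized rats given single oral doses, range 1 to 30 mg/kg. Plasma LH followed over time, with cetrorelix at 0.1 mg/kg sc as reference. ED50 calculated from the dose-response.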
# [9] = Half life in Wistar rat at 0.5 mg/kg, iv by LC-MS/MS analysis; format: ADME, organism-based; conditions: in vivo
# [10] = Lipophilicity, log D of the compound in pH 7.5 MeCN/H2O solution by reversed-phase HPLC analysis; format: physicochemical
# In short: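 Indirect reversed-phase HPLC at pH 7.5, calibrated with n-alkan-2-ones C3–C16. Compounds applied as 0.67 mM DMSO stocks in MeCN/H2O (1:1).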
# [11] = target: T3, Gonadotropin-releasing hormone receptor (Homo sapiens) (UniProt P30968); test: Inhibition of Tag-lite green-labeled agonist binding to terbium fluorophore-labeled human N-terminal SNAP-tag GnRh receptor expressed in HEK293 cells assessed as association rate constant by TR-FRET assay; format: cell-based; conditions: filed as antagonist
# T3 sequence (whole entry): T1 sequence (P30968 whole entry)
# In short: (§2)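 Kinetic competition at rt: tracer at 10 nM final with compound, Tb-hGnRH-R cells injected in the reader. TR-FRET read at time zero and every 21 s. Baseline-subtracted traces fitted with the Motulsky–Mahan competitive kinetics model. At least two independent experiments, two replicates each.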
# [12] = target: T1, Gonadotropin-releasing hormone receptor; test: Inhibition of Tag-lite green-labeled agonist binding to terbium fluorophore-labeled human N-terminal SNAP-tag GnRh receptor expressed in HEK293 cells assessed as equilibrium dissociation constant by TR-FRET assay; format: cell-based
# [13] = target: T3, Gonadotropin-releasing hormone receptor (Homo sapiens); test: Inhibition of Tag-lite green-labeled agonist binding to terbium fluorophore-labeled human N-terminal SNAP-tag GnRh receptor expressed in HEK293 cells assessed as residence time by TR-FRET assay; format: cell-based; conditions: filed as antagonist; in short: as §2
# [14] = target: T1, Gonadotropin-releasing hormone receptor; test: Inhibition of Tag-lite green-labeled agonist binding to terbium fluorophore-labeled human N-terminal SNAP-tag GnRh receptor expressed in HEK293 cells assessed as dissociation constant by TR-FRET assay; format: cell-based
# [15] = target: T3, Gonadotropin-releasing hormone receptor (Homo sapiens); test: Inhibition of Tag-lite green-labeled agonist binding to terbium fluorophore-labeled human N-terminal SNAP-tag GnRh receptor expressed in HEK293 cells assessed as dissociation rate constant by TR-FRET assay; format: cell-based; conditions: filed as antagonist; in short: as §2
Structure (SMILES),pIC50 [1],pIC50 [2],pIC50 [3],pIC50 [4],also measured
COc1ccc(S(=O)(=O)N2c3ccc(C(=O)NCc4ccccc4Cl)cc3C(C)(C)C2C)cc1 (stereo in doubt; form 1),6.25,5.95,6.14,5.82,–
COc1ccc(S(=O)(=O)N2c3ccc(C(=O)NCc4ccccc4Cl)cc3C3(CCN(C(C)=O)CC3)C2C)cc1 (stereo in doubt; form 3),7.82,–,–,7.55,CLH [5]: 1.2 L/h/kg; CL [6]: 1.9 L/h/kg; bioavailability [7]: 1.3%
O=C(NCc1ncccc1Cl)c1ccc2c(c1)C1(CCS(=O)(=O)CC1)C(C1CC1)N2S(=O)(=O)c1ccc(F)cc1 (stereo in doubt; 4a) [listing 1 of 2 here],–,–,–,–,Activity [8]: Dose-dependent effect
COc1ccc(S(=O)(=O)N2c3ccc(C(=O)NCc4ccccc4Cl)cc3C3(CCN(C(C)=O)CC3)C2C)cc1 (stereo in doubt; form 1),≤ 4.70,–,≤ 4.70,≤ 4.70,–
O=C(NCc1ncccc1Cl)c1ccc2c(c1)C1(CCS(=O)(=O)CC1)C(C1CC1)N2S(=O)(=O)c1ccc(F)cc1 (stereo in doubt),7.22,–,7.40,–,CLint scaled at 1 µM [5]: 4.17 mL/min/kg; half-life [9]: 126 min; clearance [6]: 30 mL/min/kg; bioavailability [7]: 27%
COc1ccc(S(=O)(=O)N2c3ccc(C(=O)NCc4ccccc4Cl)cc3C3(CCN(C(C)=O)CC3)C2C)cc1 (stereo in doubt; form 2),7.39,7.47,7.54,7.00,CLH [5]: 2.8 L/h/kg; half-life [9]: 49.2 min; CL [6]: 4.7 L/h/kg
COc1ccc(S(=O)(=O)N2c3ccc(C(=O)NCc4ccccc4Cl)cc3C(C)(C)C2C)cc1 (stereo in doubt; 1a),6.24,5.96,6.14,5.82,CLint scaled at 1 µM [5]: 51.7 mL/min/kg; chromatographic logD [10]: 3.8
COc1cccc(-c2c(C)n(Cc3c(F)cccc3C(F)(F)F)c(=O)n(C[C@H](NCCCC(=O)O)c3ccccc3)c2=O)c1F [ELAGOLIX SODIUM],–,–,–,–,K [11]: 2.06 10^5/M/s; pKd [12]: 8.92; TIME [13]: 1.27 h; pKd [14]: 8.49; K [15]: 3.3 10^-4/s
CC1N(S(=O)(=O)c2ccccc2)c2ccc(C(=O)NCc3ccccc3Cl)cc2C1(C)C (racemic),5.51,5.31,–,5.85,–
COc1ccc(S(=O)(=O)N2c3ccc(C(=O)NCc4ccccc4Cl)cc3C(C)(C)C2C)cc1 (stereo in doubt; form 2),≤ 4.70,≤ 4.70,≤ 4.70,≤ 4.70,–
CC(=O)N1CCC2(CC1)c1cc(C(=O)NCc3ccccc3Cl)ccc1N(S(=O)(=O)c1ccc(F)cc1)C2C (racemic),7.06,–,–,7.05,chromatographic logD [10]: 3.25
O=C(NCc1ncccc1Cl)c1ccc2c(c1)C1(CCS(=O)(=O)CC1)C(C1CC1)N2S(=O)(=O)c1ccc(F)cc1 (stereo in doubt; 4a) [listing 2 of 2 here],7.22,–,–,–,chromatographic logD [10]: 3; pIC50 ([3]; cho-k1): 7.40; ED50 [8]: 5.5 mg/kg
"CC(=O)N1CCC2(CC1)c1cc(C(=O)NCc3ncccc3Cl)ccc1N(S(=O)(=O)c1ccc(F)cc1)C2C (single isomer, unassigned)",7.27,–,–,7.46,CLint scaled at 1 µM [5]: 11.7 mL/min/kg; clearance [6]: 28.3 mL/min/kg; bioavailability [7]: 18%

# Source: ChEMBL document CHEMBL4673248, “Discovery and Characterization of BAY 1214784, an Orally Available Spiroindoline Derivative Acting as a Potent and Selective Antagonist of the Human Gonadotropin-Releasing Hormone Receptor as Proven in a First-In-Human Study in Postmenopausal Women” (J Med Chem, 2020)
